A short description of data set [1]: The alkaline hydrolysis second order rate constant(K OH) of the compound. Type of data set: ADME. The method, boiled down: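 Spectrophotometric hydrolysis in aqueous buffer pH 11.25 at 25 °C; loss of long-wavelength UV chromophore followed at 335 nm as first-order exponential decay. Compounds from DMSO stocks, final 15–20 μM, 5% DMSO final. Second-order rate constant kOH- calculated from first-order rates.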

In data set [2] the target is T1, Neutrophil elastase (Homo sapiens, UniProt P08246).
T1 sequence (P08246 whole entry): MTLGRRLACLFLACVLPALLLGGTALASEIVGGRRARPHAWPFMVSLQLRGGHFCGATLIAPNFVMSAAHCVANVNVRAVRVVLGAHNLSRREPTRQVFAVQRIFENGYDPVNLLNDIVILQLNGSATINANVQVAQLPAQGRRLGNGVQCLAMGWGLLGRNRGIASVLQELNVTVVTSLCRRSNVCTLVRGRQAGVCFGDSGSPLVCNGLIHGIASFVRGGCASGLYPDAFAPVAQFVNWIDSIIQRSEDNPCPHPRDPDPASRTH
Put plainly: (§1) Inhibitory activity against human leukocyte elastase. The method, boiled down:
(§2)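 Elastase purified from human leukocytes by affinity chromatography; enzyme stock diluted into 50 mM sodium phosphate, 500 mM NaCl, pH 7.8. Substrate Suc-Ala-Ala-Pro-Val-pNA at 100 μM final (1.3 Km); inhibitor in DMSO added to cuvette. Progress-curve method at 25 °C, at least five inhibitor concentrations for oxazinones (single 2 μM for thiazinones); curves fitted for kobs, giving Kd, Ki, kon (acylation) and koff (deacylation).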

For data set [3], the target named is T2, Neutrophil elastase (Homo sapiens) (UniProt P08246).
T2 sequence (whole entry): T1 sequence (P08246 whole entry)
The data set is described as follows: Kon was the acylation association equilibrium rate constant of a competitive inhibition of human leukocyte elastase(HLE). The method, boiled down:
as §2

For data set [4], the target named is T1, Neutrophil elastase. Described as §1. The procedure, abridged: as §2
This is another data set of the same source.

A short description of data set [5]: The alkaline hydrolysis second order rate constant(K OH) taken as log K.
Data set [6] deals with T2, Neutrophil elastase (Homo sapiens). The data set is described as follows: Koff was the deacylation association equilibrium rate constant of a competitive inhibition human leukocyte elastase(HLE). The procedure, abridged:
as §2

For data set [7], the target named is T1, Neutrophil elastase. The data set is described as §1. The method, boiled down:
as §2
This is another data set of the same source.

`CCN(CC)c1nc2scc(C)c2c(=O)o1`: the K in data set [1] came to 0.073 M⁻¹ s⁻¹. Affinity at Neutrophil elastase [2] was put at a Ki of 447 nM. In data set [3], this molecule registered a k on of 140 M⁻¹ s⁻¹. In addition, on Neutrophil elastase [4], the Kd (usually the free concentration of one partner at which half of the binding sites on the other are occupied at equilibrium, for simple one-to-one binding) stood at 5.5 µM and the Ki (as a rule, a dissociation constant, usually derived from enzyme kinetics or from competition with a known ligand) came to 450 nM. In data set [5], this molecule came in with a Log K of -1.14. The molecule further registered a k off in data set [6] of 6.4e-05 s⁻¹.
As for `CCN(CC)c1nc2scc(C(C)C)c2c(=O)o1`, in data set [1], the K was determined as 0.054 M⁻¹ s⁻¹. Besides, the Ki was 13.2 nM on Neutrophil elastase [2] and 13 nM at Neutrophil elastase [4]. In addition, the k on in data set [3] was 10000 M⁻¹ s⁻¹. This molecule also gave a Log K in data set [5] of -1.27. For the same molecule, in data set [6], the k off was determined as 0.00013 s⁻¹.
In data set [1], `CCN(CC)c1nc2sc3c(c2c(=O)o1)CCC3` had a K of 0.094 M⁻¹ s⁻¹. The Ki at Neutrophil elastase [2] is 12.6 nM; on Neutrophil elastase [4] it was 13 nM. Moreover, in data set [3], the k on amounted to 3600 M⁻¹ s⁻¹. In data set [5], this molecule came in with a Log K of -1.03. The molecule also returned a k off in data set [6] of 4.5e-05 s⁻¹.
Take `CCN(CC)c1nc2sc3c(c2c(=O)o1)C(C)CCC3` (stereo not drawn): the K in data set [1] amounted to 0.039 M⁻¹ s⁻¹. Further, the inhibitory constant (Ki) was 204 nM at Neutrophil elastase [2] and 210 nM at Neutrophil elastase [4]. In data set [3], this molecule came in with a k on of 63 M⁻¹ s⁻¹. This molecule registered a Log K in data set [5] of -1.41. The same molecule came in with a k off in data set [6] of 1.3e-05 s⁻¹.
For the molecule `CCN(CC)c1nc2sc3c(c2c(=O)o1)CCCC3`, the K in data set [1] stood at 0.032 M⁻¹ s⁻¹. For the same molecule, the Ki at Neutrophil elastase [2] was 12.6 nM; on Neutrophil elastase [4], 13 nM. Moreover, in data set [3], the k on was 2500 M⁻¹ s⁻¹. The molecule further gave a Log K in data set [5] of -1.49. In data set [6], this molecule displayed a k off of 3.2e-05 s⁻¹.
Molecule `CCN(CC)c1nc2sccc2c(=O)o1` registered a K in data set [1] of 0.12 M⁻¹ s⁻¹. The inhibition constant (Ki) was 257 nM on Neutrophil elastase [2] and 260 nM at Neutrophil elastase [4]. In data set [3], this molecule showed a k on of 530 M⁻¹ s⁻¹. The Log K in data set [5] was -0.91. For the same molecule, the k off in data set [6] is 0.00014 s⁻¹.
In data set [1], `CCN(CC)c1nc2sc3c(c2c(=O)o1)CCCCC3` yielded a K of 0.038 M⁻¹ s⁻¹. For the same molecule, the results for the inhibitory constant (Ki) at Neutrophil elastase [2] and at Neutrophil elastase [4] were 43.7 nM and 44 nM, respectively. In data set [3], the k on amounted to 990 M⁻¹ s⁻¹. Moreover, the Log K in data set [5] is -1.42. The molecule also registered a k off in data set [6] of 4.3e-05 s⁻¹.
In data set [1], `CCN(CC)c1nc2sc(C(N)=O)c(C)c2c(=O)o1` yielded a K of 0.4 M⁻¹ s⁻¹. Further, the Ki at Neutrophil elastase [2] is 91.2 nM; at Neutrophil elastase [4], 91 nM. In data set [3], the k on turned out to be 4000 M⁻¹ s⁻¹. In addition, the Kd at Neutrophil elastase [4] was 0.62 µM. Also, the Log K in data set [5] was -0.4. In data set [6], this molecule displayed a k off of 0.00036 s⁻¹.
`CCN(CC)c1nc2ccccc2c(=O)o1` returned a K in data set [1] of 5.9 M⁻¹ s⁻¹. For the same molecule, the results for the Ki on Neutrophil elastase [2] and on Neutrophil elastase [4] were 302 nM and 310 nM, respectively. Also, the k on in data set [3] came out at 2600 M⁻¹ s⁻¹. The molecule further showed a Log K in data set [5] of 0.77. Further, in data set [6], the k off was found to be 0.00079 s⁻¹.
Molecule `CCN(CC)c1nc2ccsc2c(=O)o1` registered a K in data set [1] of 0.11 M⁻¹ s⁻¹. In data set [3], this molecule returned a k on of 330 M⁻¹ s⁻¹. The inhibition constant Ki on Neutrophil elastase [7] is 132 nM; on Neutrophil elastase [4] it was 130 nM. Also, the Log K in data set [5] was -0.95. In data set [6], this molecule yielded a k off of 4.3e-05 s⁻¹.
In data set [1], `CCN(CC)c1nc2sc3ccccc3c2c(=O)o1` gave a K of 0.075 M⁻¹ s⁻¹. Moreover, the inhibition constant (Ki) on Neutrophil elastase [2] was 5.75 nM; at Neutrophil elastase [4] it was 5.8 nM. In data set [3], this molecule showed a k on of 9500 M⁻¹ s⁻¹. Besides, the Log K in data set [5] is -1.13. The k off in data set [6] worked out at 5.5e-05 s⁻¹.

The record behind these values is ChEMBL document CHEMBL1132695, “2-(diethylamino)thieno1,3ŏxazin-4-ones as stable inhibitors of human leukocyte elastase” (J Med Chem, 1999).
